According to ChEMBL document CHEMBL1131289, “2-Nitrophenylcarbamoyl-(S)-prolyl-(S)-3-(2-naphthyl)alanyl-N-benzyl-N - methylamide (SDZ NKT 343), a potent human NK1 tachykinin receptor antagonist with good oral analgesic activity in chronic pain models” (J Med Chem, 1998):

Tests used:
[1] = biological target: Substance-P receptor (Homo sapiens, UniProt P25103); assay: In vitro binding affinity towards Tachykinin receptor 1 by measuring its ability to displace [3H]SP (0.6 nM) binding to membranes from Cos-7 cells transiently transfected with the hNK-1R; type: cell membranes
[2] = biological target: T1, Substance-P receptor (Cavia porcellus, UniProt P30547); assay: Tachykinin receptor 1 antagonistic activity as inhibition of contractions evoked by 4 nM [Sar9,Met(O2)11]-SP in guinea pig ileum; type: functional, tissue-based
Outline: (§1)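 Guinea pig ileum contracted by [Sar9Met(O2)11]SP (4.0 nM), repeated at least five times until stable. Antagonist added 2 min before agonist; at least three concentrations, each tested three times. IC50 read from log10 concentration–response curve; mean ± SEM of three separate experiments.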

[3] = tested on: Cavia porcellus; assay: The compound was evaluated for its %inhibition of hyperalgesia at 30 mg/kg po dose and 1 hr after dosing; type: functional
Outline: (§2)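 Guinea pigs got 1% carrageenan (100 μL) intraplantar in one hind paw. Mechanical hyperalgesia was read 24 h later, before dosing. Compound was given orally at 30 mg/kg in 10% DMSO in 1% tragacanth or as a microemulsion. Readings were taken at intervals up to 6 h, and the value is percentage reversal of predose hyperalgesia.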

[4] = tested on: Cavia porcellus; assay: In vivo inhibition of hyperalgesia at 30 mg/kg po dose and 3h after dosing in guinea pig; type: functional; outline: as §2
[5] = species on record: Cavia porcellus; assay: The effective dose of compound used to inhibit 30% of hyperalgesia in guinea pig; type: functional
Outline: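 Hyperalgesia was induced in guinea pigs with intraplantar 1% carrageenan (100 μL) in one hind paw. Mechanical hyperalgesia was assessed 24 h later, then oral doses were given in 10% DMSO/1% tragacanth or a microemulsion. ED30, the dose giving 30% inhibition of hyperalgesia, was taken from dose–response data 3 h after dosing (n = 3).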

[6] = biological target: T1, Substance-P receptor; assay: Tested for Tachykinin receptor 1 […] activity by measuring its ability to inhibit contractions evoked by [Sar9,Met(O2)11]-SP (4 nM) in guinea pig ileum; type: functional, tissue-based; outline: as §1

T1 sequence (P30547 whole entry): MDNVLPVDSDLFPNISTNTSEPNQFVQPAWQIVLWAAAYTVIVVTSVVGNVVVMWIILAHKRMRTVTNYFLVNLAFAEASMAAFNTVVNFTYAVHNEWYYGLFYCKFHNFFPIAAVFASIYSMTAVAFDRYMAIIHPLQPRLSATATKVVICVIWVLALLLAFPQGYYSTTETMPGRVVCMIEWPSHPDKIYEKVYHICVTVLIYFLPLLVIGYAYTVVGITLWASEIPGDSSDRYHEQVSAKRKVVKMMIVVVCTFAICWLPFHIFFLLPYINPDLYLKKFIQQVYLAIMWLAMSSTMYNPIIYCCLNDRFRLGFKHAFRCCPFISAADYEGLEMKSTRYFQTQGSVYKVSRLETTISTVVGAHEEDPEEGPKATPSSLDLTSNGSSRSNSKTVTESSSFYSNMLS
Sequence of Substance-P receptor (Homo sapiens, UniProt P25103) (P25103 whole entry): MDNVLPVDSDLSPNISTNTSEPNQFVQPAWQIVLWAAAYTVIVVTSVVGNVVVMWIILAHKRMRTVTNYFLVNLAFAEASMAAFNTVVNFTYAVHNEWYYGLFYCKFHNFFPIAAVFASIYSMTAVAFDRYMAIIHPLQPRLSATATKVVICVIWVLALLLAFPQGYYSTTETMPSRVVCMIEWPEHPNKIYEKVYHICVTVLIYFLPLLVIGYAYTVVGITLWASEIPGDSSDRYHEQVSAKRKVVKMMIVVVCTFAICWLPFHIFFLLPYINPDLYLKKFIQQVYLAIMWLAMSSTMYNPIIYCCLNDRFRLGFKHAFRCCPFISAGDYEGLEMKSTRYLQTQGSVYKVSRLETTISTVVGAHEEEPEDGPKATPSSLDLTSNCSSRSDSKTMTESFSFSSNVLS

Compound | Ki [1] [nM] | further results
CN(Cc1ccccc1)C(=O)[C@H](Cc1ccc2ccccc2c1)NC(=O)[C@@H]1CCCN1C(=O)Nc1ccc(F)cc1 | 2.2 | IC50 [2]: 17.3 nM
CN(Cc1ccccc1)C(=O)[C@H](Cc1ccccc1)NC(=O)[C@@H]1CCCN1C(=N)NCc1ccccc1Cl | 18.5 | 
CN(Cc1ccccc1)C(=O)[C@H](Cc1ccc2ccccc2c1)NC(=O)[C@@H]1CCCN1C(=N)NCc1ccccc1Cl | 0.5 | 
CN(Cc1ccccc1)C(=O)[C@H](Cc1cccc2ccccc12)NC(=O)[C@@H]1CCCN1/C(S)=N/Cc1ccccc1Cl | 13.7 | 
CN(Cc1ccc2ccccc2c1)C(=O)[C@H](Cc1ccccc1)NC(=O)[C@@H]1CCCN1/C(S)=N/Cc1ccccc1Cl | 36 | 
CN(Cc1ccccc1)C(=O)[C@H](Cc1ccc2ccccc2c1)NC(=O)[C@@H]1CCCN1C(=O)Nc1cccnc1 | 6.7 | IC50 [2]: 4.2 nM; inhibition in vivo at 30 mg/kg [3]: 14%
CN(Cc1ccccc1)C(=O)[C@H](Cc1ccc(Cl)c(Cl)c1)NC(=O)[C@@H]1CCCN1/C(S)=N/Cc1ccccc1Cl | 5 | 
CN(Cc1ccccc1)C(=O)[C@H](Cc1ccc2ccccc2c1)NC(=O)[C@@H]1CCCN1C(=O)Nc1cccc(C#N)c1 | 4.2 | inhibition in vivo at 30 mg/kg [4]: 38%; IC50 [2]: 2.6 nM
CNC(=O)c1ccccc1NC(=O)N1CCC[C@H]1C(=O)N[C@@H](Cc1ccc2ccccc2c1)C(=O)N(C)Cc1ccccc1 | 3.8 | IC50 [2]: 3 nM
CN(Cc1ccccc1)C(=O)[C@H](Cc1ccc2ccccc2c1)NC(=O)[C@@H]1CCCN1C(=O)Nc1ccccc1 | 0.88 | inhibition in vivo at 30 mg/kg [4]: 26%; IC50 [2]: 5 nM
O=C(NCCc1c[nH]c2ccccc12)[C@H](Cc1ccccc1)NC(=O)[C@@H]1CCCN1C(=S)NCc1ccccc1Cl |  | IC50 [1]: 3700 nM
CN(Cc1ccccc1)C(=O)[C@H](Cc1ccccc1)NC(=O)[C@@H]1CCCN1/C(S)=N/Cc1c(Cl)cccc1Cl | 25.9 | 
CN(Cc1ccccc1)C(=O)[C@H](Cc1ccc2ccccc2c1)NC(=O)[C@@H]1CCCN1C(=O)Nc1ccccc1F | 3.5 | 
CN(Cc1ccccc1)C(=O)[C@H](CCc1ccccc1)NC(=O)[C@@H]1CCCN1/C(S)=N/Cc1ccccc1Cl |  | IC50 [1]: 206 nM
CN(CCc1ccccc1)C(=O)[C@H](Cc1ccccc1)NC(=O)[C@@H]1CCCN1C(=S)NCc1ccccc1Cl |  | IC50 [1]: 2500 nM
CN(C)C(=O)c1ccccc1NC(=O)N1CCC[C@H]1C(=O)N[C@@H](Cc1ccc2ccccc2c1)C(=O)N(C)Cc1ccccc1 | 6.1 | 
COCc1ccccc1NC(=O)N1CCC[C@H]1C(=O)N[C@@H](Cc1ccc2ccccc2c1)C(=O)N(C)Cc1ccccc1 | 1 | inhibition in vivo at 30 mg/kg [4]: 67%; IC50 [2]: 1.2 nM; ED30 [5]: 1.2 mg/kg
CN(Cc1ccccc1)C(=O)[C@H](Cc1ccc2ccccc2c1)NC(=O)[C@@H]1CCCN1C(=O)Nc1ccccc1C(=O)O | 172 | 
CN(Cc1ccccc1)C(=O)[C@H](Cc1ccccc1)NC(=O)[C@@H]1CCCN1C(=O)NCc1ccccc1Cl |  | IC50 [1]: 590 nM
CN(Cc1ccccc1)C(=O)[C@@H](Cc1ccccc1)NC(=O)[C@H]1CCCN1/C(S)=N/c1ccccc1Br |  | IC50 [1]: 1000 nM
Cc1ccccc1C/N=C(\S)N1CCC[C@H]1C(=O)N[C@@H](Cc1ccccc1)C(=O)N(C)Cc1ccccc1 |  | IC50 [1]: 410 nM
CN(Cc1ccccc1)C(=O)[C@H](Cc1ccc2ccccc2c1)NC(=O)[C@@H]1CCCN1C(=O)Nc1ccccc1CO | 1.7 | 
CN(Cc1ccccc1)C(=O)[C@H](Cc1ccc2ccccc2c1)NC(=O)[C@@H]1CCCN1C(=O)Nc1ccc(C#N)cc1 | 1.1 | inhibition in vivo at 30 mg/kg [4]: 32%; IC50 [2]: 2.4 nM
CN(Cc1ccncc1)C(=O)[C@H](Cc1ccccc1)NC(=O)[C@@H]1CCCN1C(=S)NCc1ccccc1Cl |  | IC50 [1]: 10000 nM
CN(Cc1ccccc1)C(=O)[C@H](Cc1ccc2ccccc2c1)NC(=O)[C@@H]1CCCN1C(=O)Nc1ccccc1C(F)(F)F | 18.2 | 
CN(Cc1ccccc1)C(=O)[C@H](Cc1ccc2ccccc2c1)NC(=O)[C@@H]1CCCN1C(=O)Nc1ccccc1C(N)=O | 0.8 | inhibition in vivo at 30 mg/kg [4]: 35%; IC50 [2]: 1.9 nM; ED30 [5]: 15.7 mg/kg
CN(Cc1cccc2ccccc12)C(=O)[C@H](Cc1ccccc1)NC(=O)[C@@H]1CCCN1C(=S)NCc1ccccc1Cl | 17.1 | 

Compound | Ki [1] [nM] | further results
CN(Cc1ccccc1)C(=O)[C@H](Cc1ccccc1)NC(=O)[C@@H]1CCCN1/C(S)=N/Cc1ccccc1[N+](=O)[O-] | 77.6 | 
CN(Cc1ccccc1)C(=O)[C@H](Cc1ccc2ccccc2c1)NC(=O)[C@@H]1CCCN1C(=O)Nc1cccc(C(N)=O)c1 | 5 | 
CN(Cc1cc(C(F)(F)F)cc(C(F)(F)F)c1)C(=O)[C@H](Cc1ccccc1)NC(=O)[C@@H]1CCCN1C(=S)NCc1ccccc1Cl | 26.9 | 
COC(=O)c1ccccc1NC(=O)N1CCC[C@H]1C(=O)N[C@@H](Cc1ccc2ccccc2c1)C(=O)N(C)Cc1ccccc1 | 0.3 | IC50 [2]: 6 nM
CN(Cc1ccccc1)C(=O)[C@H](Cc1ccccc1)NC(=O)[C@@H]1CCCN1C(=S)NCc1ccccc1F |  | IC50 [1]: 290 nM
CN(Cc1ccccc1)C(=O)[C@H](Cc1ccccc1)NC(=O)[C@@H]1CCCN1C(=S)NCc1cc(C(F)(F)F)cc(C(F)(F)F)c1 | 78.6 | 
CN(C(=O)[C@H](Cc1ccccc1)NC(=O)[C@@H]1CCCN1C(=S)NCc1ccccc1Cl)c1ccccc1 |  | IC50 [1]: 100000 nM
CN(Cc1ccccc1)C(=O)[C@@H](NC(=O)[C@@H]1CCCN1C(=S)NCc1ccccc1Cl)C(c1ccccc1)c1ccccc1 | 29.4 | 
CN(Cc1ccccc1)C(=O)[C@H](Cc1ccccc1)NC(=O)[C@@H]1CCCN1C(=S)NCc1ccccc1Cl | 29.9 | 
CN(Cc1ccccc1)C(=O)[C@H](Cc1ccc2ccccc2c1)NC(=O)[C@@H]1CCCN1C(=O)Nc1cccc(F)c1 | 0.7 | inhibition in vivo at 30 mg/kg [4]: 10%; IC50 [2]: 6.8 nM
CN(Cc1ccccc1)C(=O)[C@H](Cc1ccc2ccccc2c1)N(C)C(=O)[C@@H]1CCCN1C(=S)NCc1ccccc1Cl | 1.7 | 
CN(Cc1ccccc1)C(=O)[C@H](Cc1ccccc1)NC(=O)[C@@H]1CCCN1/C(S)=N/Cc1ccccc1C(F)(F)F | 27.2 | 
CN(Cc1ccccc1)C(=O)[C@H](Cc1ccccc1)NC(=O)[C@@H]1CCCN1C(=S)Nc1ccccc1 (single isomer, unassigned) | 80 | 
CN(Cc1ccccc1)C(=O)[C@H](Cc1ccccc1)NC(=O)[C@@H]1CCCN1C(=S)NCc1ccccc1Br | 29.7 | 
CN(Cc1ccccc1)C(=O)[C@H](Cc1ccc2ccccc2c1)NC(=O)[C@@H]1CCCN1C(=O)Nc1ccccc1C#N | 1.1 | inhibition in vivo at 30 mg/kg [4]: 42%; IC50 [2]: 1 nM; ED30 [5]: 2.1 mg/kg
CC(=O)Nc1ccccc1NC(=O)N1CCC[C@H]1C(=O)N[C@@H](Cc1ccc2ccccc2c1)C(=O)N(C)Cc1ccccc1 |  | IC50 [6]: 7.5 nM
CN(Cc1ccccc1)C(=O)[C@H](Cc1ccc2ccccc2c1)NC(=O)[C@@H]1CCCN1C(=O)Nc1ccccc1N |  | IC50 [2]: 21 nM
CN(Cc1ccccc1)C(=O)[C@H](Cc1ccc2ccccc2c1)NC(=O)[C@@H]1CCCN1C(=O)Nc1cccc([N+](=O)[O-])c1 | 2.3 | 
CN(Cc1ccccc1)C(=O)[C@H](Cc1c[nH]c2ccccc12)NC(=O)[C@@H]1CCCN1C(=S)NCc1ccccc1Cl | 16.7 | 
CN(Cc1ccccc1)C(=O)[C@H](Cc1ccc2ccccc2c1)NC(=O)[C@@H]1CCCN1C(=O)NCc1ccccc1Cl | 2.3 | 
CN(Cc1ccccc1)C(=O)[C@H](Cc1ccccc1)NC(=O)[C@@H]1CCCN1/C(S)=N/Cc1ccccc1 | 1010 | 
CN(Cc1ccccc1)C(=O)[C@H](Cc1ccc2ccccc2c1)NC(=O)[C@@H]1CCCN1C(=O)Nc1ccccc1O | 2.6 | 
CN(Cc1ccccc1)C(=O)[C@H](Cc1ccccc1)N(C)C(=O)[C@@H]1CCCN1/C(S)=N/Cc1ccccc1Cl | 38 | 
CN(CCc1c[nH]c2ccccc12)C(=O)[C@H](Cc1ccccc1)NC(=O)[C@@H]1CCCN1/C(S)=N/Cc1ccccc1Cl | 48 | 
CN(Cc1ccccc1)C(=O)[C@H](Cc1ccc(-c2ccccc2)cc1)NC(=O)[C@@H]1CCCN1/C(S)=N/Cc1ccccc1Cl | 7.2 | 
CN(Cc1ccccc1)C(=O)[C@H](Cc1cn(C)c2ccccc12)NC(=O)[C@@H]1CCCN1/C(S)=N/Cc1ccccc1Cl | 4.7 | 
CN(Cc1ccccc1)C(=O)[C@@H](Cc1ccccc1)NC(=O)[C@H]1CCCN1C(=S)Nc1ccccc1Cl |  | IC50 [1]: 3200 nM
